High-throughput results as filed in PubChem.
Only some compounds are listed: those with a hit (about 3.5% of all), similar ones and a draw of the others.
PAFAH2 inh – PAFAH2 enzyme inhibitors, primary screen, biochemical, fluorescence polarization, human | Platelet-activating factor acetylhydrolase 2, cytoplasmic (Homo sapiens), Q99487 | recombinant PAFAH2, FP-rhodamine activity probe | inhibition, % at 3.39 µM | 0.99% of 340,000 active | AID 492956, 2010;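 active = inhibition above the mean over all tested compounds plus 3 SD, cut at about 30% in these data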;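 note: inhibitors block probe labeling of enzyme so polarization drops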
PREPL inh – PREPL enzyme inhibitors, primary screen, biochemical, fluorescence polarization. recombinant PREPL, fluorescence polarization activity-based probe. AID 2751, 2010. Prolyl endopeptidase-like (Homo sapiens), Q4J6C6. 0.68% of 320,000 active. inhibition, % at 5.96 µM; in the data active = inhibition above about 43%
Target sequence (Q4J6C6 whole entry, looked up): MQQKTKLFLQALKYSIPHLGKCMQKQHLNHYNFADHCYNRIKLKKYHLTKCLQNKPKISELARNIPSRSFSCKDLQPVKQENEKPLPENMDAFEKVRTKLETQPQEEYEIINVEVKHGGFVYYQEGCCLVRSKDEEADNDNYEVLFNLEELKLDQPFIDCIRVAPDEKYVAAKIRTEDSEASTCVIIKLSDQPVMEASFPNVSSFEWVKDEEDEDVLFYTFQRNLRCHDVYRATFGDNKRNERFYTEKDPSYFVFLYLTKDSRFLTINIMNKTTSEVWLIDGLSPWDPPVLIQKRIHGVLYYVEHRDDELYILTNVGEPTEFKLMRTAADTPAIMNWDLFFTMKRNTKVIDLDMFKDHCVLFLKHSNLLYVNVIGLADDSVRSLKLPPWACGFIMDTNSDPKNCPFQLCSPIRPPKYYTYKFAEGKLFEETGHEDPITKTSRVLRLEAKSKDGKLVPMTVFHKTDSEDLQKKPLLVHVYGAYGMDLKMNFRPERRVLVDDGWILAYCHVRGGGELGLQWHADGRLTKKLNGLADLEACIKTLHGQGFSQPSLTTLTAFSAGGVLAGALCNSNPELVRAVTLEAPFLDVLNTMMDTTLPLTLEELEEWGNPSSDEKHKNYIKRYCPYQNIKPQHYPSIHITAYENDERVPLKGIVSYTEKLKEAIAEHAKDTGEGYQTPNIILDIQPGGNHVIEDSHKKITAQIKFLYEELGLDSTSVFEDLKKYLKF
PAFAH1B3 inh – PAFAH1B3 enzyme inhibitors, primary screen, biochemical, fluorescence polarization, human | recombinant PAFAH1B3, FP-rhodamine probe | inhibition, % at 3.39 µM | 0.28% of 340,000 active | AID 492972, 2010;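 active = inhibition above the screen-wide average of all tested compounds plus 3 SD, cut at about 25% in these data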
PAFAH1B2 inh – PAFAH1B2 enzyme inhibitors, primary screen, biochemical, fluorescence polarization, human; Platelet-activating factor acetylhydrolase IB subunit alpha2 (Homo sapiens), P68402; recombinant PAFAH1B2, FP-rhodamine activity probe; inhibition, % at 3.39 µM; 1.2% of 340,000 active;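 active = inhibition above the mean of all tested compounds plus 3 SD, cut at about 24% in these data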
Apaf-1 inh – inhibitors of human Apaf-1 apoptosome, primary screen, biochemical, DEVD-Rh110 fluorescence, uHTS; Apoptotic protease-activating factor 1 (Homo sapiens), O14727; reconstituted apoptosome caspase-3 activity; inhibition, % at 20 µM; 0.71% of 330,000 active; active = inhibition of at least 40% at 20 µM
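Medium: Hepes buffer, pH 7.5 / System: biochemical Apaf-1 apoptosome reconstitution / Measured by: Rh110 fluorescence, excitation 480 nm, emission 540 nm / Times: compound with Apaf-1, dATP, procaspase-3 30 min, then 50 min reaction, room temperature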
pPAFAH inh – pPAFAH enzyme inhibitors, primary screen, biochemical, fluorescence polarization, human | Platelet-activating factor acetylhydrolase (Homo sapiens), Q13093 | recombinant pPAFAH, FP-rhodamine probe fluorescence polarization | inhibition, % at 3.39 µM | 1.5% of 330,000 active | AID 463082, 2010;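 active = inhibition above the mean inhibition across the screen plus 3 SD, cut at about 25% in these data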;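 note: inhibitors block binding of the rhodamine activity-based probe so polarization drops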
Of the large screens only hits and unclear results are named; the others gave an inactive call.

Cc1ccccc1NC(=O)NCCc1ccc(Cl)cc1	PAFAH1B2 inh 29
Cc1ccc(NC(=O)c2cc(N3C(=O)C4CC=CCC4C3=O)ccc2N2CCOCC2)cc1Cl (centres undefined)	pPAFAH inh 25.8
O=C1CSC(c2cccc(O)c2)N1Cc1ccccc1 (centres undefined)	none
C#CCOCCOCCOCCNc1nc(N2CCN(C(=O)CCCCCCCCCCNC(=O)[C@H]([C@@H](C)CC)n3cc(CCCCN=C(N)N)nn3)CC2)nc(N2CCN(C(=O)CCCCCCCCCCNC(=O)[C@@H]([C@H](C)O)n3cc(C)nn3)CC2)n1	Apaf-1 inh 44.9
COC(=O)c1ccccc1S(=O)(=O)NNC(=O)C12CC3CC(CC(C3)C1)C2	PAFAH2 inh 80, PAFAH1B2 inh 24
O=C(Cc1ccccc1)NCC1COc2ccccc2O1 (centres undefined)	none
CCN(Cc1ccccc1)c1ccc(/C=N/NC(=O)c2cccc(S(=O)(=O)N3CCOCC3)c2)cc1	pPAFAH inh 28
O=[N+]([O-])c1cccc(/C=N/Nc2nc(NCc3ccccc3)nc(N3CCOCC3)n2)c1O	pPAFAH inh 25.2
CC(NC(=O)COC(=O)C12CC3CC(CC(Br)(C3)C1)C2)c1ccccc1 (centres undefined)	PAFAH1B2 inh 41
NS(=O)(=O)c1ccc(-c2ccc(/C=C3\SC(=S)N(C4CCS(=O)(=O)C4)C3=O)o2)cc1 (centres undefined)	pPAFAH inh 24.8
O=C(CSc1nc2ccccc2c(=O)n1-c1ccccc1Cl)NCC1CCCO1 (centres undefined)	none
N#Cc1ccc(-c2ccco2)nc1SCC(=O)c1ccc(Cl)cc1	pPAFAH inh 38.9
O=C(Cc1ccc(Cl)cc1)NC1CC1	none
CC(NS(=O)(=O)c1ccccc1)C1CC2CCC1C2 (centres undefined)	PAFAH1B2 inh 25
COc1ccc(NC(=O)COC(=O)c2ccc(C)c(S(=O)(=O)N3CCCCC3)c2)cc1	none
O=C(Nc1ccccc1C(=O)O)c1cc(S(=O)(=O)N2CCCCCC2)ccc1Cl	none
O=C(NC1CC1)C1=C[C@@H](c2ccc(C(F)(F)F)cc2)C[C@@H](OCCCCO)O1	none
CC(C)(C)[C@@H]1COC(=O)[C@H](Cc2ccc(F)cc2)C/C=C\C[C@@H](CC(=O)NCCO)C(=O)N1	PAFAH1B2 inh 32
O=C(O)CCC(=O)N1CCN(c2nc(-c3ccccc3Cl)c3cc(Br)ccc3n2)CC1	pPAFAH inh 33
Cc1cccc(C(=O)NNC(=O)C23CC4CC(CC(C4)C2)C3)c1O	PAFAH2 inh 31, PAFAH1B2 inh 37
O=C(Nc1ccccc1)c1ccc(Br)c(S(=O)(=O)Nc2cccnc2)c1	none
Cc1ccc(N2NC(=O)/C(=C/c3ccc(-c4ccc(Cl)c(C(=O)O)c4)o3)C2=O)cc1	none
O=C(c1ccco1)[C@@H]1[C@@H]2C(=O)N(c3ccccc3)C(=O)[C@@H]2C2c3ccccc3C=CN21 (some centres undefined)	Apaf-1 inh 85.6
COc1ccc(/C=C2/Sc3ccc(C(=O)NCCN4CCCCCC4)cc3NC2=O)cc1	Apaf-1 inh 49
Fc1ccc(NC(=S)Nc2cccc3ccccc23)cc1	Apaf-1 inh 85
O=C(NCCSc1ncc(-c2ccc(F)cc2)[nH]1)c1ccc2c(c1)OCO2	PAFAH1B2 inh 32.7
O=C1Cc2cc(S(=O)(=O)Nc3cccc([N+](=O)[O-])c3)cc3c2N1CCC3	none
O=C(O)c1cc(N2C(=O)CCC2=O)ccc1Cl	none
N/C(=N\OC(=O)Cc1ccccc1)c1ccc(Br)cc1	PAFAH1B2 inh 27
CC(C)=C1CCC(C)CC1=NNC(N)=S (centres undefined)	PAFAH1B2 inh 27 (no result: PREPL inh, Apaf-1 inh, pPAFAH inh)
Cc1ccc(S(=O)(=O)Cc2ccc(C(=O)OCc3ccccc3)cc2)cc1	none
Cc1cccc(C(=O)NCC(=O)N2CCN(c3ccccn3)CC2)c1	none
Cc1ccc(C(=O)OCC(=O)NNC(=O)c2ccccc2)c(O)c1	none
CN(CC(=O)Nc1ccc(F)cc1)C(=O)c1cccc(NS(=O)(=O)c2ccccc2)c1	pPAFAH inh 29
O=C(CCSCc1ccc(Cl)cc1)NC1CCCC1	PAFAH1B2 inh 27
CCCCCCSC1=C(C#N)C(c2ccc(C)o2)CC(=O)N1 (centres undefined)	pPAFAH inh 25
CCOC(=O)CSc1ccc(S(=O)(=O)N2CCC(C)CC2)cc1[N+](=O)[O-]	PAFAH1B2 inh 26
Cc1cc(C)c(NC(=O)Cn2c(=O)n(-c3ccc(CC(=O)NCC4CCCO4)cc3)c(=O)c3ccccc32)c(C)c1 (centres undefined)	none
Cc1ccc(S(=O)(=O)N2[C@@H](c3ccc(C#N)cc3)C(C(=O)O)=C[C@H]2C(C)(C)C)cc1	none
COc1ccc(-n2nc(C(=O)NCC(=O)NCCC3=CCCCC3)c3ccccc3c2=O)c(OC)c1	none
Cc1ccc(CN2CCN(Cc3ccc(-n4cccn4)cc3C)CC2CCO)cc1 (centres undefined)	none
COc1cc(C(=O)NC2CC(C)(C)CC(C)(C)C2)ccc1OC1CCN(C(C)=O)CC1	none (no result: PREPL inh, pPAFAH inh)
CN(C)c1cccc(C(=O)N(C)C2CCCN(Cc3ccccc3F)C2)c1 (centres undefined)	none
O=S(=O)(c1ccc(F)cc1)n1cnc2ccccc21	PAFAH1B2 inh 25.8
CN(C)C(=O)N1CCC(C(=O)N2CCCC(C(=O)c3ccc(C(C)(C)C)cc3)C2)CC1 (centres undefined)	pPAFAH inh 26
OCCN(CCO)c1ccc(C(c2ccccc2Cl)c2ccc(N(CCO)CCO)cc2Cl)c(Cl)c1	pPAFAH inh 25
Cc1ccc(S(=O)(=O)N(C)C)cc1NC(=O)COC(=O)CNC(=O)C12CC3CC(CC(C3)C1)C2	none
Cc1csc(=O)n1CCC(=O)OCC(=O)N(CC(C)C)c1c(N)n(Cc2ccccc2)c(=O)[nH]c1=O	pPAFAH inh 26
COc1ccccc1CCC(=O)OCC(=O)Nc1cccc(S(=O)(=O)N2CCCCC2)c1	none
Cc1ccc(SCCC(=O)Nc2ccccc2Br)cc1	PAFAH1B2 inh 26
O=C(COC(=O)c1ccc([N+](=O)[O-])s1)NCCc1ccccc1	PAFAH2 inh 34, PAFAH1B3 inh 32
COC(=O)c1cc(NC(=O)c2cccc(C(F)(F)F)c2)c(=O)oc1C	none
N#CC(C#N)=CNc1cccnc1	none
CSc1ccccc1C(=O)OCC(=O)Nc1ccc(N2CCOCC2)cc1	none
O=C(O)CC/C(=C\c1cc([N+](=O)[O-])ccc1Cl)c1nc2ccccc2s1	none (no result: Apaf-1 inh)
CN(Cc1ccc(F)cc1)C(=O)c1cccc(S(=O)(=O)NCc2ccccc2)c1	PAFAH1B2 inh 25
Cc1ccc(NC(=O)CN2C(=O)S/C(=C\c3cc(Cl)c(OCC(=O)O)c(Cl)c3)C2=O)cc1	none
O=C1c2cccnc2C(=O)N1CO	none
Cc1cc(C(=O)O)ccc1N/C=C1\CCCC(C)C1=O (centres undefined)	none
CCOc1cc(Br)cc(C(c2c(C(=O)O)[nH]c3ccccc23)c2c(C(=O)O)[nH]c3ccccc23)c1O	PAFAH1B2 inh 79
CCOC(=O)c1cc[n+](CC(=O)c2ccc(F)cc2)cc1	none
COc1cc(/C=N/Nc2nc(C)nc3c2cnn3-c2ccccc2)ccc1O	PAFAH1B2 inh 28 (no result: PREPL inh, Apaf-1 inh, pPAFAH inh)
CCOc1cc(-c2cc(-c3ccc(C)cc3)nc(N)c2C#N)ccc1O	none
